Data on 37 variants can be found in the RNAGym collection of RNA variant scans (doi:10.1126/science.aae0568).

Sequences and labels used below:
B1: tRNA (parent)
chain: GUUCCGUUGGCGUAAUGGUAACGCGUCUCCCUCCUAAGGAGAAGACUGCGGGUUCGAGUCCCGUACGGAACG

This sample holds only a part of the variants without activity. A value given as a limit tells only on which side of the number the result lay.

Variants of B1 are the subject of the data set. Put plainly: yeast fitness relative to wild type (ratio to wild type); higher = fitter; tRNA-Arg(CCU), competitive growth, 37 C, YPD. Summed up: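 Changes in genotype frequencies gave Darwinian fitness relative to wild type. Frequencies were read by 100-nucleotide paired-end sequencing of gene amplicons before and after pooled Saccharomyces cerevisiae strains, carrying tRNA-Arg(CCU) gene variants at the native locus, were competed in YPD at 37°C for 24 hours in six replicates. A genotype was kept only with ≥ 100 starting reads, and estimates < 0.5 were set to 0.5.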
With GUUCCGUUGGCGUAAUGGUAACGCGUCUCCCUCCUAAGGGGAAGACUGCGGGUUCGAGUCCCGUACAGAACG, the yeast fitness stood at 0.754. GUUCCGUUGGCGUAAUGGCAACGCGUCUCCCUCCUAAGGAGAAGACUGCGCGUUCGAGUCCCGUAUGGAACG: the yeast fitness is at most 0.5.

For GUUCCGUCGGCGUAAUGGUAACGCGUCUCCCUCCUAAGGAGAAGACUGCGGGUUCGAGUCCCGUACGUAACG, the yeast fitness was 0.857. Next, GUUCCGUUGGCGUGAUGGUAACGCGUCUCCCUCCUAAGGAGAAGACAGCGGGUUCGAGUCCCGUACGGCACG: at most 0.5.

Consider GUUCCGUUGGCGUAAUGGUAACGCGUCUCCCUCCUAAGGAGAAAACUGCGGGUUCGAGCCCCGUACGGAACG, for which the yeast fitness turned out to be 0.799. Next, GUUCCGUUGGCGUAAUGGUAACGCGUCUCGCUCCUAAGGAGAAGACUGUGGGUUCGAGUCCCGAACGGAACG: 0.702; GUUCCAUGGGCGUAAUGGUAACGCGUCUCCCUCCUAAGGAGUAGACUGCGGGUUCGAGUCGCGUACGGAACG: at most 0.5. The value for GUUCCGUUGGCGUAAUGGUAACGCGUCUCCCUCCUAAGGAGAAGACUGCGGGUUCGAGGCCCGUACGGAUCG was 0.747.

On to GUUGCGUUGGCGUAAUGGUAACGCGUCUCCCUCCUAAGAAGAAGACUGCGGGUUCGAGUCCCGUCCGGAACG, for which the yeast fitness was at most 0.5. On to GUUCCGUUCGCGUAGUGGUAACGCGUCUCCCUUCUCAGCAGAAGAGUGCGCGUUCGAGUCCCGUACGGAACG, for which the yeast fitness was at most 0.5.

In the case of GUUCCGUUGGCGUAAUGGUAACGCGUCUCCCUCCUUAGGAAAAGACUGGGGGUUCGAGUCCCGUACGGAACG, the yeast fitness came out at 0.601. The value for GUUCCGAUGGCGUAUUGGUAACGCGUCUCCCUCCUAAGGGGAAGACUGCGGGUUCGAGUCCCGUACGCAACG was 0.514; that for GUUCCGUUGGCGUAAUGGUAACGCGUCUUCAUCCUAAGGAGAAGACUGCGGGGUCGAGUCCCGUACGGAACG was at most 0.5; that for GUUCCGUUGGCGUAGUGGUAACGCGUCUCCCUCCUUAGGAGAAGACUGCGGGUUAGCGUCCCGUACGGAACG was 0.579. The value for GUCCCGUUGGCGUAAUGGUAAUGCGUCUCCCUCCUUAGGAGAAGACUGCGGGUUCGAGUCCUGUACGGAACG was at most 0.5; that for GUUCCGUUGGUGUAAUGGUAACGCGUCUCCCUCAUAAGGAGAAGACUGCGGGUUCGAGUCUCGUACGGAACG was at most 0.5; that for GUUCCGUUGGCGUAAUGGUAACGCGUCUCCCUCCUAAGGAGAAGACUGCGGGUUCGGGUCCCGCACGGAACG was 0.979. Consider GUCCCGUUGGCGUAAUGGUAACGCGUCUCCUUCCUAAGGAGAAGACUGCGGGUUCGAGUCCCGUACCGAACG, for which the yeast fitness was found to be 0.797. Next, GUUCCGUAGGCGUAAUGGGAAUGCGUCUCCCUCCUAAGGAGAAGACUGCGGGUUCGAGUCCCGUACGGAACG: at most 0.5; GUUCCGUUGGCGUAAUGGUAGCGCGUCUCCCUCCUAAGGAGAAGACUGCGGGUUCGAGUCCCGUAUGGUACG: 0.771; GUUCCGUUGGCGUAAUGGUAACGCGUCUCCUUCCCAAGGAGAAGACAGCGGGUUCGAGUCCCGUACGGAACG: at most 0.5. As for GUUCCGUUGGCGUAAUGGUAACGCGUCUCCCUCAUAAGGAGAAGACUGCGGCUUCGAGUGCCGUACGGAACG, the yeast fitness stood at 0.544. The value for GUUCCGUUAGCGUAAUGGUAACGCGUCCCCCUCCUAAGGAGAAGACUGCGGGUUGGAGUCCGGUACGGAACG was at most 0.5. The value for GUUCCGUUGACGAAAUGGUAACGAGUCUCCCUCCUAAGGAGAAGACUGCGGGUUGGAGUCCUGUACGGAACG was at most 0.5. Next, GGUCCGUUGGCGUAAUGGUAACGCGUCUCCCUCUUAAGGAGAAGACUGCGGGUUCGCGUCCCGUACGGAACG: at most 0.5; GUUCCGUUGGAGUAAUGGUAACGCGUCUCCCUCCUAAGGAGAAGACUGCGGGUCCGUGUCCCGUACGGAACG: 0.565; GUUCCGUUAGGGUAAUGGUAACGCGUCUCCCUCCUAAGGAGAAGACUGCGGGUUCGAGUCCCGUACGGAACG: 0.583. As for GUUCCGUUGGUGUAAUGAUAACCCGUCUCCCUCUUAAGGAGAAGACUGCGGGUUCGAGUCCCGUACGGAACG, the yeast fitness is at most 0.5. The value for GUUCCGUUGGCGUAAUGGUAACGCGUCUCCCUCCUAAGGAGAGGACUGUGGGUUCGAGUCCCGUACGGCACG was 0.6.

As for GUUCCGUUGGCGUAAUGGUAACGCGUCUCCCUCCCAAGGAGAAGAUUGCGGGUUCGAGUCCCGUACGGAACG, the yeast fitness worked out at 0.938. With GUUCCGGUGGCGUAAUGGUAACGCGUUUCCCUCCUAAGGAGAAGACUGCGGGUUCGAGUCCCGUACGAAACG, the yeast fitness is at most 0.5. Next, GUUCCGUUGGAGUAAUGGUAACGCGUCUCCCUUCUAAGGAGAAGACUGCGGGUUCGAGUCCCGUACGGAACG: 0.533; GUUUGGUUGGCGUAACGGUAACGGGUCUCCCUCCUAAGGAGCAGACUGCGGGUUCAAGUCCCGUACGGAACG: at most 0.5; GUUCCGUUGGCGUAAUGGUAUCGAGUCUCCCUCCUAAGGAGAAGUCUGCGGGUUCGAGUCCUGUACGGAACG: at most 0.5. For the variant GUUCCGUUGGCGUAAUGGUAACCCGUCUCCGUCCUAACGAGAAGACUGCGGGUUCGAGUCCCGUACGGAACG, the yeast fitness is at most 0.5. Turning to GUUCCCUUGGGGUAAUGGUGACGCGUCUCCCUCCUAAGGAGAAGACUCCGGGUUCGGGAACCGUACGGAACG, the yeast fitness was at most 0.5. Next, GUUCCGUUGGCGUAAUGGUAACGCGUCUCCCUCCUAAGGAGAAGACUGCGGCCUCGAGUCCCGUACCGAACG: at most 0.5.
